# Test results published in ChEMBL document CHEMBL4680218, “Design and synthesis of tripeptidyl furylketones as selective inhibitors against the β5 subunit of human 20S proteasome” (Eur J Med Chem, 2020).
# pIC50, pKd: −log10 of the molar value. Activity calls are given as the source filed them.
# Legend:
# [1] = molecular target: T1, Proteasome Macropain subunit MB1 (Homo sapiens) (UniProt P28074); assay: Inhibition of chymotrypsin-like activity of human 20S proteasome beta5 subunit at 50 uM using Suc-LLVY-Glo as substrate incubated for 2 hrs followed by substrate addition and measured for 10 mins by bioluminescent assay relative to control; settings: time 130.0 min
# T1 sequence (whole entry): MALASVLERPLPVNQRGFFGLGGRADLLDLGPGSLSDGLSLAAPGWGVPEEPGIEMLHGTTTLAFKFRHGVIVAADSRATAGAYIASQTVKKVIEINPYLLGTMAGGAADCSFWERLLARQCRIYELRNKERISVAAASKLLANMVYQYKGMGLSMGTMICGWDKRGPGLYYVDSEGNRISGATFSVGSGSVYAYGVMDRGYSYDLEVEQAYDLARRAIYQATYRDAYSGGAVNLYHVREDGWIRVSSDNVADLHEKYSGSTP
# Summary of the method: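 Human constitutive 20S proteasome (1 µg/mL) was incubated with compound for 2 h at 25 °C in 10 mM HEPES pH 7.6 with 1% DMSO final. Suc-LLVY-Glo substrate was then added, and luminescence was read over 10 min. Inhibition rate was calculated against the uninhibited signal.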
# [2] = molecular target: T2, Proteasome Macropain subunit MB1 (Homo sapiens, UniProt P28074); assay: Inhibition of chymotrypsin-like activity of human 20S proteasome beta5 subunit using Suc-LLVY-Glo as substrate incubated for 2 hrs followed by substrate addition and measured for 10 mins by bioluminescent assay
# T2 sequence (P28074 whole entry): T1 sequence (whole entry)
# Summary of the method: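 Human constitutive 20S proteasome (1 μg/mL) was combined with compound serially diluted in 10 mM HEPES pH 7.6, with final DMSO 1% (v/v). After 2 h at 25 °C, Suc-LLVY-Glo (CT-L), Z-LRR-Glo (T-L) or Z-nLPnLD-Glo (C-L) reagent was added. Luminescence was read over 10 min, and IC50 was taken from inhibition rates.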
# [3] = molecular target: T1, Proteasome Macropain subunit MB1 (Homo sapiens); assay: Reversible inhibition of human 20S proteasome beta5 subunit assessed as residual enzyme activity using Suc-LLVY-Glo as substrate preincubated for 2 hrs followed by compound washout and further incubated for 4 hrs followed by substrate addition and measured after 10 mins by bioluminescent assay relative to control
# Summary of the method: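 Human 20S proteasome (8 μg/mL) was pre-incubated with inhibitor for 2 h at 25 °C. Samples were then washed five times in assay buffer on 100 kDa cut-off centrifugal filters (14,000 g, 5 min each) and recovered. After a further 4 h at 25 °C, Suc-LLVY-Glo was added and luminescence was read after 10 min. Unwashed samples held an extra 4 h served as the standard.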
# [4] = molecular target: T1, Proteasome Macropain subunit MB1 (Homo sapiens); assay: Covalent binding affinity to human 20S proteasome beta5 subunit assessed as hemi-ketal formation using H2O-MeOH as mobile phase by HPLC analysis
# [5] = molecular target: T1, Proteasome Macropain subunit MB1 (Homo sapiens); assay: Binding affinity to immobilized human 20S proteasome beta 5 subunit assessed as association rate constant by SPR analysis
# Summary of the method: (§1)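 Purified human constitutive 20S proteasome was immobilised on a CM5 chip. Analyte was a 2-fold series from 25 to 1.56 µM in running buffer (10 mM phosphate, 2.7 mM KCl, 137 mM NaCl, 0.05% P20, 5% DMSO, pH 7.4). Flow was 30 µL/min, with 60 s association and 60 s dissociation. Responses were normalised by molecular weight, and kon/koff came from a 1:1 binding fit.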
# [6] = molecular target: T1, Proteasome Macropain subunit MB1 (Homo sapiens); assay: Binding affinity to immobilized human 20S proteasome beta 5 subunit assessed as dissociation rate constant by SPR analysis; summary of the method: as §1
# [7] = molecular target: T2, Proteasome Macropain subunit MB1; assay: Binding affinity to immobilized human 20S proteasome beta 5 subunit by SPR analysis
# Summary of the method: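 SPR used purified human 20S proteasome coupled to a CM5 chip. Analytes were 2-fold series from 25 to 1.56 μM in PBS-P running buffer (pH 7.4, 0.05% P20) with 5% DMSO, flowed at 30 μL/min with 60 s association and 60 s dissociation. Data were normalized by molecular weight and fitted to a 1:1 Langmuir model; KD is from the rate constants.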
# A-375 = assay: Cytotoxicity against human A-375 cells assessed as reduction in cell viability after 72 hrs by Cell Titer-Glo assay; format: functional, cell-based; settings: A-375, 72 h
# Summary of the method: (§2)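 Cells were cultured in their respective media with 10% FBS, seeded from log phase at 1000 cells/well, and given compound after 18–24 h. After 72 h, an equal volume of CellTiter-Glo reagent was added and luminescence was read at 37 °C. IC50 came from dose-response curve fits; values are mean ± SD of three independent experiments, each in biological triplicate.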
# BGC-823 = assay: Cytotoxicity against human BGC-823 cells assessed as reduction in cell viability after 72 hrs by Cell Titer-Glo assay; format: functional, cell-based; settings: BGC-823, 72 h; summary of the method: as §2
# HeLa = assay: Cytotoxicity against human HeLa cells assessed as reduction in cell viability after 72 hrs by Cell Titer-Glo assay; format: functional, cell-based; summary of the method: as §2
# A549 = assay: Cytotoxicity against human A549 cells assessed as reduction in cell viability after 72 hrs by Cell Titer-Glo assay; format: functional, cell-based; settings: A549, 72 h; summary of the method: as §2
# [8] = Cytotoxicity against human PC3M1E8 cells assessed as reduction in cell viability after 72 hrs by Cell Titer-Glo assay; format: functional, cell-based; settings: PC3M1E8, 72 h; summary of the method: as §2
# HCT-116 [9] = assay: Cytotoxicity against human HCT-116 cells assessed as reduction in cell viability after 72 hrs by Cell Titer-Glo assay; format: functional, cell-based; settings: HCT-116, 72 h; summary of the method: as §2
# HEK293 = assay: Cytotoxicity against human HEK293 cells assessed as reduction in cell viability after 72 hrs by Cell Titer-Glo assay; format: cell-based; settings: HEK293, 72 h; summary of the method: as §2
# HT-29 = assay: Cytotoxicity against human HT-29 cells assessed as reduction in cell viability after 72 hrs by Cell Titer-Glo assay; format: functional, cell-based; settings: HT-29, 72 h; summary of the method: as §2
# HCT-116 [10] = assay: Cell cycle arrest in human HCT-116 cells assessed as accumulation at G1 phase at 1 uM after 24 hrs by propidium iodide staining based flow cytometric analysis (reference value: 29%); format: functional
# HCT-116 [11] = assay: Cell cycle arrest in human HCT-116 cells assessed as accumulation at S phase at 1 uM after 24 hrs by propidium iodide staining based flow cytometric analysis (reference value: 50%); format: functional
# HCT-116 [12] = assay: Cell cycle arrest in human HCT-116 cells assessed as accumulation at G2/M phase at 1 uM after 24 hrs by propidium iodide staining based flow cytometric analysis (reference value: 21%); format: functional
# [13] = Cmax in Sprague-Dawley rat at 5 mg/kg, iv measured up to 48 hrs by LC-MS/MS analysis; format: ADME, organism-based; design: route intravenous, dose 5 mg/kg, time <=48; settings: in vivo
# Summary of the method: (§3)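 Male Sprague-Dawley rats, three per group, fasted 12 h, then given a single intravenous dose of 5 mg/kg in 8% ethanol, 2% Tween 80 and 90% sterile water. Blood was drawn from the venous plexus at the inner canthus into heparin tubes at 5, 15 and 30 min and at 1, 2, 4, 8, 24, 32 and 48 h. Plasma was quantified by LC-MS/MS against an internal standard.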
# [14] = AUC(0 to t) in Sprague-Dawley rat at 5 mg/kg, iv measured up to 48 hrs by LC-MS/MS analysis; format: ADME, organism-based; design: route intravenous, dose 5 mg/kg, time <=48; settings: in vivo; summary of the method: as §3
# [15] = Half life in Sprague-Dawley rat at 5 mg/kg, iv measured up to 48 hrs by LC-MS/MS analysis; format: ADME, organism-based; settings: in vivo; summary of the method: as §3
# [16] = MRT in Sprague-Dawley rat at 5 mg/kg, iv measured up to 48 hrs by LC-MS/MS analysis; format: ADME, organism-based; settings: in vivo; summary of the method: as §3
# [17] = Clearance in Sprague-Dawley rat at 5 mg/kg, iv measured up to 48 hrs by LC-MS/MS analysis; format: ADME, organism-based; settings: in vivo; summary of the method: as §3
# [18] = Volume of distribution at steady state in Sprague-Dawley rat at 5 mg/kg, iv measured up to 48 hrs by LC-MS/MS analysis; format: ADME, organism-based; settings: in vivo, read-out: Vdss; summary of the method: as §3
# [19] = Toxicity in BALB/c athymic nude mouse xenografted with human HCT-116 cells assessed as reduction in body weight at 10 mg/kg, iv administered twice a week for 28 days; format: organism-based; settings: in vivo, 672 h, time 28 day
# Summary of the method: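 Male nude mice had 1 × 10^7 HCT-116 cells in serum-free RPMI 1640 implanted subcutaneously in the right flank. At ~300 mm³ (about day 10) they were randomized, n=3/group. Dosing was by tail vein twice weekly (D1/D4) for four weeks: 10 mg/kg in 8% ethanol/2% Tween 80/90% water, or 5 mg/kg in 10% sulfobutylether-β-cyclodextrin, 10 mmol/L citrate pH 3.5. Caliper volume (length × width²)/2 and body weight were measured twice weekly.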
# [20] = molecular target: T1, Proteasome Macropain subunit MB1 (Homo sapiens); assay: Covalent binding affinity to human 20S proteasome beta5 subunit assessed as compound-tryptic digest TTTLAFKFR peptide adduct formation at 10 uM incubated for 2 hrs measured after overnight incubation with trypsin by LC-MS/MS analysis
# Summary of the method: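 Purified human 20S proteasome (4 nM) was incubated with 10 μM inhibitor for 2 h at room temperature, then quenched and denatured with acetonitrile. Trypsin (1:50) digestion ran overnight at 37 °C, followed by C18 desalting. Nano-LC-MS/MS used a 0.1% formic acid water/acetonitrile gradient. Adducts were searched against UniProt at ±10 ppm precursor and ±0.02 Da fragment tolerance, allowing 2 missed cleavages.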
# [21] = molecular target: T1, Proteasome Macropain subunit MB1 (Homo sapiens); assay: Covalent binding affinity to human 20S proteasome beta5 subunit assessed as methyl hemi-ketal formation using H2O-CH3CN as mobile phase by HPLC analysis
structure (smiles),measurement,setting,value
COC[C@H](NC(=O)[C@H](CC(=O)NCC(C)(C)C)NS(=O)(=O)c1ccc(C)cc1)C(=O)N[C@@H](CC(C)C)C(=O)c1ccco1,inhibition,[1],> 50%
same,pIC50,[2],6.74
same,Activity,[3],< 30%
same,Activity,[4],27%
same,Ka,[5],4210 M⁻¹ s⁻¹
same,Kdiss,[6],0.0192 s⁻¹
same,pKd,[7],5.32
same,pIC50,A-375,6.06
same,pIC50,BGC-823,6.11
same,pIC50,HeLa,6.17
same,pIC50,A549,5.89
same,pIC50,[8],6.24
same,pIC50,HCT-116 [9],6.55
same,pIC50,HEK293,< 4.30
same,pIC50,HT-29,6.14
same,Activity,HCT-116 [10],9%
same,Activity,HCT-116 [11],14%
same,Activity,HCT-116 [12],77%
same,Cmax,[13],2010 ng/mL
same,AUC(0-t) at 48 h,[14],680 ng·h/mL
same,half-life,[15],13.8 min
same,MRT,[16],20.2 min
same,clearance,[17],33.3 mL/min/kg
same,Vd,[18],0.66 L/kg
same,Activity,[19],Non-Toxic
same,Activity,[20],inactive
same,Activity,[21],inactive
